Experimental data reported in ChEMBL document CHEMBL1158400, “Synthesis of 2-styrylchromones as a novel class of antiproliferative agents targeting carcinoma cells” (Eur J Med Chem, 2009).
Calls of active or inactive are those of the source. The calls are words filed in the database; no cut-off is given here.

Legend:
[1] = Antiproliferative activity against human SKHep cells after 12 hrs by MTT assay; type: functional, cell-based
How it was run: (§1)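 MTT assay. Cells grown as monolayers in DMEM with 10% FBS, 2 mM glutamine and penicillin/streptomycin at 37 °C, 5% CO2. Seeded at 1×10^4 cells/well and held 12 h before serial compound dilutions were added. Final DMSO was under 1% (v/v). MTT (2 mg/ml) was present for the last 1.5 h; the formazan was dissolved in DMSO and read at 570 nm. IC50 interpolated from dose-response curves; mean ± sem of four to six experiments.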

[2] = Antiproliferative activity against human BT-483 cells after 12 hrs by MTT assay; type: functional, cell-based; conditions: BT-483, 12 h; how it was run: as §1
A549 = test: Antiproliferative activity against human A549 cells after 12 hrs by MTT assay; type: functional, cell-based; conditions: A549, 12 h; how it was run: as §1
HeLa [3] = test: Antiproliferative activity against human HeLa cells after 12 hrs by MTT assay; type: functional, cell-based; how it was run: as §1
PC-3 = test: Antiproliferative activity against human PC3 cells after 12 hrs by MTT assay; type: functional, cell-based; conditions: PC-3, 12 h; how it was run: as §1
HeLa [4] = test: Cell cycle arrest in human HeLa cells assessed as accumulation at G1 phase at 20 uM after 24 hrs using propidium iodide staining by FACS analysis; type: functional, cell-based
HeLa [5] = test: Antiproliferative activity against human HeLa cells assessed as morphological changes at 20 uM after 24 hrs using DAPI staining by fluorescence microscopy; type: functional, cell-based
How it was run: (§2)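 HeLa cells were exposed 24 h to 5, 10 or 20 μM compound, with untreated and DMSO controls. Morphology (cell rounding, detachment from substratum) was examined.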

HeLa [6] = test: Antiproliferative activity against human HeLa cells assessed as morphological changes at 5 uM after 24 hrs using DAPI staining by fluorescence microscopy; type: functional, cell-based; how it was run: as §2
HeLa [7] = test: Antiproliferative activity against human HeLa cells at 10 uM after 30 hrs by MTT assay; type: functional
How it was run: (§3)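 HeLa cells at 10^4 cells/well were given the compound at 1.0, 3.0 or 10 μM, alongside an untreated control and a 0.1% DMSO control. Proliferation was followed by MTT at several time points over a 30 h period.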

HeLa [8] = test: Antiproliferative activity against human HeLa cells assessed as morphological changes at 10 uM after 24 hrs using DAPI staining by fluorescence microscopy; type: functional, cell-based; how it was run: as §2
HeLa [9] = test: Antiproliferative activity against human HeLa cells assessed as DNA fragmentation at 10 uM after 24 hrs using […] DAPI staining by fluorescence microscopy; type: functional, cell-based
How it was run: (§4)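 HeLa cells grown on cover glasses were treated 24 h with 5 or 10 μM compound, with untreated and 0.5% DMSO controls. They were fixed in 4% paraformaldehyde, glycine-washed and permeabilized with 2% FBS/0.4% Triton X-100. Nuclei were stained with DAPI (0.1 μg/ml) for 5 min in the dark, and DNA fragmentation was examined by fluorescence microscopy.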

HeLa [10] = test: Antiproliferative activity against human HeLa cells assessed as DNA fragmentation at 5 uM after 24 hrs using […] DAPI staining by fluorescence microscopy; type: functional, cell-based; how it was run: as §4
HeLa [11] = test: Antiproliferative activity against human HeLa cells at 3 uM after 30 hrs by MTT assay; type: functional; how it was run: as §3
HeLa [12] = test: Cell cycle arrest in human HeLa cells assessed as accumulation at sub-G1 phase after 24 hrs using propidium iodide staining by FACS analysis; type: functional, cell-based
How it was run: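 HeLa cells were treated 24 h with compound at 5 or 20 μM, with a 0.5% DMSO control and untreated blank. Cells were harvested, rinsed in PBS and fixed in 80% ethanol at −20 °C. They were stained with propidium iodide and analysed by flow cytometry. The sub-diploid (apoptotic) population is expressed as a percentage of all cells.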

IC50 (A549) [µM] | IC50 (HeLa [3]) [µM] | IC50 (PC-3) [µM] | Compound | IC50 [1] [µM] | IC50 ([2]; read-out: IC50) [µM] | IC50 ([2]; read-out: pIC50 (converted)) [µM] | Activity (HeLa [4]) | Activity (HeLa [5]) | Activity (HeLa [6]) | Activity (HeLa [7]) [%] | Activity (HeLa [8]) | Activity (HeLa [9]) | Activity (HeLa [10]) | Activity (HeLa [11]) [%] | Activity (HeLa [12])
> 40 | 9.1 | > 40 | COc1cccc2oc(/C=C/c3ccc(OC(F)(F)F)cc3)cc(=O)c12 | 21 | 18.2 | 18.2 |  |  |  |  |  |  |  |  | 
> 40 | 19 | > 40 | COc1cc(OC)c2c(=O)cc(/C=C/c3ccc(C(F)(F)F)cc3)oc2c1 | 20.6 | > 40 | 60.3 | Active |  |  |  |  |  |  |  | 
> 40 | 16.4 | > 40 | COc1cc(OC)c2c(=O)cc(/C=C/c3ccc4c(c3)OCO4)oc2c1 | 23.7 | 29.3 | 29.5 |  |  |  |  |  |  |  |  | 
> 40 | > 40 | > 40 | COc1cc(OC)c2c(=O)cc(/C=C/c3ccc(Br)cc3)oc2c1 | > 40 | > 40 | 60.3 |  |  |  |  |  |  |  |  | 
> 40 | 18.8 | > 40 | COc1cc(OC)c2c(=O)cc(/C=C/c3ccncc3)oc2c1 | > 40 | 25.2 | 25.1 |  |  |  |  |  |  |  |  | 
19.7 | 9.6 | > 40 | COc1cc(OC)c2c(=O)cc(/C=C/c3ccc([N+](=O)[O-])cc3)oc2c1 | 22 | 25.5 | 25.5 |  |  |  |  |  |  |  |  | 
18.6 | 14.2 | > 40 | COc1cc(OC)c2c(=O)cc(/C=C/c3ccc(F)cc3)oc2c1 | 29.2 | 19.9 | 20 |  |  |  |  |  |  |  |  | 
> 40 | 9.9 | > 40 | COc1ccc2c(=O)cc(/C=C/c3ccc(OC(F)(F)F)cc3)oc2c1 | > 40 | 20.1 | 20 |  |  |  |  |  |  |  |  | 
> 40 | 17.8 | > 40 | COc1ccc(/C=C/c2cc(=O)c3c(OC)cc(OC)cc3o2)cc1 | > 40 | 29.6 | 29.5 |  |  |  |  |  |  |  |  | 
20.9 | 10.9 | > 40 | COc1cc(OC)c2c(=O)cc(/C=C/c3ccc(OCC4CC4)cc3)oc2c1 | 22.1 | 16.6 | 16.6 |  |  |  |  |  |  |  |  | 
> 40 | 14.2 | > 40 | COc1cc(OC)c2c(=O)cc(/C=C/c3ccc(Cl)cc3)oc2c1 | 26.9 | 26.1 | 26.3 |  |  |  |  |  |  |  |  | 
21.5 | 10.1 | > 40 | COc1cc(OC)c2c(=O)cc(/C=C/c3ccccc3)oc2c1 | 26 | > 40 |  | Active |  |  |  |  |  |  |  | 
> 40 | 9 | > 40 | COc1ccc2oc(/C=C/c3ccc(OC(F)(F)F)cc3)cc(=O)c2c1 | > 40 | > 40 |  |  |  |  |  |  |  |  |  | 
24.2 | > 40 | > 40 | COc1cc(OC)c2c(=O)cc(/C=C/c3ccc(OC(F)(F)F)cc3)oc2c1 | 12.5 | 26.6 | 26.3 |  |  |  |  |  |  |  |  | 
15.6 | 16.7 | > 40 | COc1cc(/C=C/c2cc(=O)c3c(OC)cc(OC)cc3o2)cc(OC)c1 | 23.7 | 16.6 | 16.6 |  |  |  |  |  |  |  |  | 
> 40 | 4.9 | > 40 | COc1ccc2c(=O)cc(/C=C/c3ccc(OC(F)(F)F)cc3)oc2c1OC | 12.4 | 30.9 | 30.9 |  | Active | Active | 60 | Active | Active | inactive | 15 | Dose-dependent effect
